Experimental data published in ChEMBL document CHEMBL1138152, “Design and synthesis of novel hydrazide-linked bifunctional peptides as delta/mu opioid receptor agonists and CCK-1/CCK-2 receptor antagonists” (J Med Chem, 2006).

Key:
[1] = target: T1, Cholecystokinin receptor (Homo sapiens) (UniProt P32239+P32238); test: Antagonist activity at CCK receptor by inhibition of CCK8-induced muscle contraction in unstimulated GPI/LMMP at 1 uM; type: functional; conditions: Cavia porcellus, filed as partial agonist, target entry is the homologue from another species
[2] = target: Delta-type opioid receptor (Homo sapiens, UniProt P41143); test: Inhibition of [35S]GTP-gamma-S binding to human delta opioid receptor expressed in CHO cells; type: functional, cell-based
Summary of the method: (§1)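 CHO-expressed receptor membranes (10 µg) in 50 mM HEPES pH 7.4 with EDTA, 5 mM MgCl2, 30 µM GDP, DTT, 100 mM NaCl, PMSF, BSA and 0.1 nM [35S]GTPγS. Test drug at various concentrations, duplicate or triplicate, 90 min at 30 °C. Nonspecific binding with 10 µM GTPγS.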

[3] = target: T1, Cholecystokinin receptor (Homo sapiens); test: Agonist activity at CCK receptor of guinea pig ileum at 1 uM; type: functional, tissue-based; conditions: Cavia porcellus, target entry is the homologue from another species
Summary of the method: (§2)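 Guinea pig ileum LMMP strips (male Hartley), 20-mL baths, 1 g tension, oxygenated Krebs bicarbonate buffer, 37 °C. Tissue first challenged with 67 mM KCl to set maximal contraction. Test compound added to the bath; agonist activity taken as contraction height as a percentage of the maximal KCl contraction (A50).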

[4] = target: Mu-type opioid receptor (Rattus norvegicus) (UniProt P33535); test: Inhibition of [35S]GTP-gamma-S binding to rat mu opioid receptor expressed in CHO cells; type: functional, cell-based; summary of the method: as §1
Mu-type opioid receptor = Mu-type opioid receptor (Cavia porcellus, UniProt P97266); test: Agonist activity at mu opioid receptor by inhibition of muscle contraction in electrically stimulated isolated guinea pig ileum; type: functional, tissue-based
Summary of the method: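 Longitudinal muscle–myenteric plexus strips from male Hartley guinea pig ileum, 1 g tension, oxygenated Krebs at 37 °C, 15 min equilibration. Stimulated at 0.1 Hz, 0.4 ms, supramaximal voltage. Integrity checked with PL-017 (10 nM). Compound added until maximal inhibition. Inhibition taken as contraction height 1 min before versus 3 min after dosing. IC50 from Hill-equation fit.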

[5] = target: Delta-type opioid receptor (Mus musculus, UniProt P32300); test: Agonist activity at delta opioid receptor by inhibition of muscle contraction in electrically stimulated isolated mouse vas deferens; type: functional, tissue-based
Summary of the method: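 Male ICR mouse vasa deferentia in 20-mL baths, 0.5 g tension, oxygenated Mg-free Krebs at 37 °C; field stimulation 0.1 Hz, 2.0 ms single pulses, supramaximal voltage. Tissue integrity checked with DPDPE (10 nM). Compound added cumulatively until maximal inhibition. Inhibition taken as mean contraction height for 1 min before dosing versus height 3 min after. IC50 from Hill-equation fit by nonlinear least squares.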

[6] = target: T1, Cholecystokinin receptor (Homo sapiens); test: Antagonist activity at CCK receptor by inhibition of CCK8-induced muscle contraction in unstimulated GPI/LMMP; type: functional; conditions: Cavia porcellus; target entry is the homologue from another species
Summary of the method: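 Male Hartley guinea pig ileum LMMP strips, 1 g tension, oxygenated Krebs bicarbonate buffer, 37 °C; 67 mM KCl sets maximal contractility. Initial noncumulative CCK-8 dose-response curve built. Test compound added without electrical stimulation; 3 min later the CCK-8 curve was rebuilt at an antagonist dose giving about a 3-fold rightward shift. Ke is the antagonist concentration halving CCK-8 activity.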

[7] = target: T1, Cholecystokinin receptor (Homo sapiens); test: Agonist activity at CCK receptor of guinea pig ileum at 300 nM; type: functional, tissue-based; conditions: Cavia porcellus, target entry is the homologue from another species; summary of the method: as §2
[8] = Selectivity for human delta opioid receptor over rat mu opioid receptor

T1 sequence (P32238 whole entry, looked up): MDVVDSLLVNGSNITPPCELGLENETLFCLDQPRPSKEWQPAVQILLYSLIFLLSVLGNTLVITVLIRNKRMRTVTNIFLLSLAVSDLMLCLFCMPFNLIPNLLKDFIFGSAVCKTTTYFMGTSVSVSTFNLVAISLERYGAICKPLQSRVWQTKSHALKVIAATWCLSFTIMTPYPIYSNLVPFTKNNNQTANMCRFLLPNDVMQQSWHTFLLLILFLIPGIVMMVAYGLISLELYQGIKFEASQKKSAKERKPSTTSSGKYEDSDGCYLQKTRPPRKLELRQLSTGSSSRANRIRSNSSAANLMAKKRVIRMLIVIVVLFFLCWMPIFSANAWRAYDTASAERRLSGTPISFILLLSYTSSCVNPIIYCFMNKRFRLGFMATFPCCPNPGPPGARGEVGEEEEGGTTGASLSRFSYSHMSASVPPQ
T1 sequence (P32239 whole entry, looked up): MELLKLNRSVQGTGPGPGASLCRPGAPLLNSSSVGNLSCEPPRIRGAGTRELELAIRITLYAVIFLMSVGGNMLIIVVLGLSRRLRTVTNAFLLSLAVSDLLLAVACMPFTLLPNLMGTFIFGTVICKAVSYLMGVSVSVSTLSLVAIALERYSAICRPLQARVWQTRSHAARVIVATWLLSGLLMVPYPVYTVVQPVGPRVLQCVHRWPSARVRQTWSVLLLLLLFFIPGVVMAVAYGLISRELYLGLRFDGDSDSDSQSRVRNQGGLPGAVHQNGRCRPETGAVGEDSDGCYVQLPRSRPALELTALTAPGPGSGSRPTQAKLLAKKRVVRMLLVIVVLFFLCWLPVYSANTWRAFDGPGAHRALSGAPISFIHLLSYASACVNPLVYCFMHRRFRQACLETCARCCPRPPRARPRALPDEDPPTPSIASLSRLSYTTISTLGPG
Delta-type opioid receptor (Homo sapiens, UniProt P41143), sequence (P41143 whole entry): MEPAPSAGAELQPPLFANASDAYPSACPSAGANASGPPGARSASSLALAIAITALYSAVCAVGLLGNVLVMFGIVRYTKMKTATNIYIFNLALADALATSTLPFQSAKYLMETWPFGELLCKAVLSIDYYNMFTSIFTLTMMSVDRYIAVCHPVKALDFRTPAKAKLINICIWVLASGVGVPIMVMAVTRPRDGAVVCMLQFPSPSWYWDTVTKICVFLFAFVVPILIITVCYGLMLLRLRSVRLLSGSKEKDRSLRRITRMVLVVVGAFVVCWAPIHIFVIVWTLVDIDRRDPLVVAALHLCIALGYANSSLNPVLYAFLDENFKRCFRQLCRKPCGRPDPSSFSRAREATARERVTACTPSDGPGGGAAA
Mu-type opioid receptor (Rattus norvegicus), sequence (P33535 whole entry): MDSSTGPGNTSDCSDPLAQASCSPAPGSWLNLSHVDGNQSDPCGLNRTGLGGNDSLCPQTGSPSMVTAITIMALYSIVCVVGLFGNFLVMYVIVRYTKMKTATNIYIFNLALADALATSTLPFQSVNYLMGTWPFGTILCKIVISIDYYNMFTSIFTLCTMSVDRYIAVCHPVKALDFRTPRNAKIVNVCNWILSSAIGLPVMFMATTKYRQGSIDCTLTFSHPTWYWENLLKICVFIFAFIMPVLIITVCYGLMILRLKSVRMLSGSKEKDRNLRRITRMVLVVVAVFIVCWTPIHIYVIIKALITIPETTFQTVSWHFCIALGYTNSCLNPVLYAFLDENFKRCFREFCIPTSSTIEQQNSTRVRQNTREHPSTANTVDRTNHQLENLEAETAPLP
Delta-type opioid receptor (Mus musculus, UniProt P32300), sequence (P32300 whole entry): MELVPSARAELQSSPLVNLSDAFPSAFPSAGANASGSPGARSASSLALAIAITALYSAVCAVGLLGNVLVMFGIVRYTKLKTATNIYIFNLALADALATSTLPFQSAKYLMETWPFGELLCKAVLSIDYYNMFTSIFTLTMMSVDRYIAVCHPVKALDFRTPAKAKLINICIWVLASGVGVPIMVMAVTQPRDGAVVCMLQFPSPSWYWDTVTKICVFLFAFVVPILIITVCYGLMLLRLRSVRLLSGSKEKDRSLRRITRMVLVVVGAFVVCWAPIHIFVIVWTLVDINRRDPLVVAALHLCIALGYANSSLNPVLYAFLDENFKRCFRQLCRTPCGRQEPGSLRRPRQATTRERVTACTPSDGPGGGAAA
Mu-type opioid receptor, sequence (P97266 whole entry): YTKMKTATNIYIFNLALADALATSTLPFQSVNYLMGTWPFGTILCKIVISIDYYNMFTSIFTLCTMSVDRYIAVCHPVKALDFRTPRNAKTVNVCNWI

SMILES | Ke [1] | Emax [2] [%] | Activity [3] [%] | Emax [4] [%] | IC50 (Mu-type opioid receptor) [nM] | IC50 [5] [nM] | Ke [6] [nM] | Activity [7] [%] | Selectivity ratio [8]
CCCC[C@@H](C(=O)N[C@H](Cc1cn(C(=O)OC(C)(C)C)c2ccccc12)C(=O)O)N(C)C(=O)[C@H](CC(=O)O)NC(=O)[C@H](Cc1ccccc1)NN[C@@H](Cc1ccccc1)C(=O)NCC(=O)N[C@H](C)C(=O)N[C@@H](Cc1ccc(O)cc1)C(=O)O | Partial agonist | 120 | 5 | 130 |  |  |  |  | 
CCCC[C@@H](C(=O)N[C@@H](CC(=O)O)C(=O)N[C@@H](Cc1ccccc1)C(N)=O)N(C)C(=O)[C@H](Cc1c[nH]c2ccccc12)NC(=O)CNC(=O)[C@@H](Cc1ccccc1)NC(=O)[C@H](Cc1ccc(O)cc1)NC(=O)[C@@H](N)CC(=O)O |  |  |  |  | 220 | 29 | 66 | 0 | 
CCCC[C@H](NC(=O)[C@H](CC(=O)O)NC(=O)[C@H](Cc1ccccc1)NN[C@@H](Cc1ccccc1)C(=O)NCC(=O)N[C@H](C)C(=O)N[C@@H](Cc1ccc(O)cc1)C(=O)O)C(=O)N[C@H](Cc1cn(C(=O)OC23CC4CC(CC(C4)C2)C3)c2ccccc12)C(=O)O |  | 25 | 0 | 103 |  |  | 44 |  | 430
